# Results taken from PubChem BioAssay.
# Active and inactive are the calls of the source.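 How the source made its calls, unless noted: active means inhibition above 20% together with a positive visual image hit; inconclusive means visual image hit but inhibition not above 20%; inactive means no visual image hit.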
# Legend:
# [1] = inhibitors of TNFa-induced NFkB p65 translocation, primary screen, imaging, HUVEC, MLSMR starter and 10KST1 sets (AID 438); conditions: HUVEC TNFa-induced p65 nuclear translocation; cell count: measured here: nuclei count (cytotoxicity indicator), at 2.08 µM; inhibition: at 2 µM, stronger effect = higher value, 0% TNFa-plus-vehicle, 100% no-TNFa wells;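 further: compound added about 3h40 before a 20 min TNFalpha stimulation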;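 on inhibition: signal is the nuclear over cytoplasmic p65 intensity ratio per well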
# [2] = endothelial E-selectin expression blockers – imaging, HUVEC, immunofluorescence, MLSMR starter and 10KST1 sets, primary screen (AID 487;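 active means visually confirmed hit in the image check and inhibition above 20%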;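 on inhibition: signal is fraction of cell area covered by stained E-selectin grains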;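 on nuclei count: 100% = median nuclei count of all wells on the same plate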); conditions: HUVEC TNFalpha-induced E-selectin immunofluorescence imaging, at 2 µM; inhibition: stronger effect = higher value; nuclei count: measured here: cell number, toxicity
# [3] = Primary imaging screen for DUSP6 inhibitors that restore phospho-Erk in transfected HeLa cells, chemical complementation (AID 609;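 active means compounds giving at least 50% inhibition in the cell-based MKP-3 phosphatase rescue imaging test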;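 on inhibition: phospho-Erk level distribution per well compared with pooled transfected vehicle control wells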); conditions: HeLa MKP-3 transfected, phospho-Erk imaging KS statistic, at 10 µM, cells stimulated with TPA for 15 min
# [4] = biological target: Dual specificity protein phosphatase 6 (Homo sapiens) (UniProt Q16828); assay: as above; conditions: HeLa MKP-3 transfected, phospho-Erk imaging KS statistic; at 10 µM; stronger effect = higher value; cells stimulated with TPA for 15 min
# [5] = biological target: Voltage-gated potassium channel subunit beta-2 (Rattus norvegicus) (UniProt P62483); assay: inhibitors of rat Kvbeta2 reductase activity – biochemical, NADPH fluorescence, primary screen (AID 622;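 active means fluorescence slope higher than the sample average by over 3 SD, cut at about -0.22 in these data, passing the limit was not always enough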;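 further: slope of raw intensity against log time taken from 70 to 1610 s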); conditions: recombinant KvBeta, 4-cyanobenzaldehyde reduction, at 10 µM, stronger effect = higher value
# [6] = biological target: Voltage-gated potassium channel subunit beta-2 (Rattus norvegicus) (UniProt P62483); assay: enhancers of rat Kvbeta2 NADPH turnover – biochemical, NADPH fluorescence, primary screen (AID 623;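 active means NADPH fluorescence slope more negative than the mean of all samples by about 3 SD, 99.7% confidence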;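 further: fluorescence intensity change per second fitted from 20 to 320 s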); conditions: Recombinant KvBeta, NADPH fluorescence decrease slope, 10 min; at 10 µM; stronger effect = lower value
# [7] = biological target: Alpha-2C adrenergic receptor (Homo sapiens) (UniProt P18825); assay: compounds altering alpha2C-coupled GIRK flux – cell-based, HEK293 alpha2C/GIRK1/2, thallium flux, primary screen (AID 624;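 active means fluorescence slope after compound addition differing from the mean of all screened samples at 99.7% confidence, in either direction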;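 further: slope of fluorescence ratio to pre-addition baseline per second over 15 to 24 s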); conditions: thallium flux BTC fluorescence, at 10 µM, actives lie on both sides
# [8] = inhibitors of larval lipid processing in zebrafish, primary screen, whole organism, PED6 fluorescence, gall bladder and intestine (AID 686;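 active means a full or partial loss of lipid-probe fluorescence in the fish gall bladder, intestine or both, judged by eye; inactive means no fluorescence loss, or compound toxic to the fish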;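 further: larvae 5 to 7 days old with five fish per well; signal comes from phospholipase A2 cleavage of quenched PED6 carried via bile; overnight exposure to compound and PED6 before scoring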); conditions: Zebrafish larvae PED6 lipid processing, fluorescence scoring; screened at 20 µM (by protocol)
# In short: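 System: live zebrafish larvae aged 5-7 days, whole organism; measure: graded gall bladder and intestinal fluorescence inhibition per well; incubation: overnight exposure; reagent: ingested quenched lipid PED6 at 100 nM; signal: By-eye fluorescence microscopy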
# [9] = loss of swimming-algae plug formation – whole organism, Chlamydomonas reinhardtii, WT vs cilia-less mutant, absorbance, 96-well, primary screen (AID 463189;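 active means inhibition at or above 50% relative to wild type and mutant plate controls; inactive means inhibition below 50%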;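 further: 0% = wild type cc124 cells in DMSO and 100% = ciliumless bld1 mutant cells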); conditions: Chlamydomonas reinhardtii gravitaxis, OD600 absorbance, 2 days; at 10 µM; stronger effect = higher value
# [10] = measured here: cell density z-score
# [11] = measured here: nuclear c-Myc green intensity z-score
# [12] = measured here: nuclear pErk red intensity z-score, stronger effect = higher value
# Sequence of Voltage-gated potassium channel subunit beta-2 (Rattus norvegicus) (P62483 whole entry, looked up): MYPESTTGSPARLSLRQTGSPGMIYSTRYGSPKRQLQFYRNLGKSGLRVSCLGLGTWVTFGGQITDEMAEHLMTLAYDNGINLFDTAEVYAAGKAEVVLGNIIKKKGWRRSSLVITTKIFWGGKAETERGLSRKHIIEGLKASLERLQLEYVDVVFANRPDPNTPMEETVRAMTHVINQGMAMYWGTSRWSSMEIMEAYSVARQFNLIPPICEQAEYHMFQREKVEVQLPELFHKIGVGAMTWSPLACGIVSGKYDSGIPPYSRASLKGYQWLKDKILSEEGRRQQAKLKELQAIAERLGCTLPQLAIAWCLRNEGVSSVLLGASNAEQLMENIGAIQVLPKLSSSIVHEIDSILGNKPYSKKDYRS
# Sequence of Dual specificity protein phosphatase 6 (Homo sapiens) (Q16828 whole entry, looked up): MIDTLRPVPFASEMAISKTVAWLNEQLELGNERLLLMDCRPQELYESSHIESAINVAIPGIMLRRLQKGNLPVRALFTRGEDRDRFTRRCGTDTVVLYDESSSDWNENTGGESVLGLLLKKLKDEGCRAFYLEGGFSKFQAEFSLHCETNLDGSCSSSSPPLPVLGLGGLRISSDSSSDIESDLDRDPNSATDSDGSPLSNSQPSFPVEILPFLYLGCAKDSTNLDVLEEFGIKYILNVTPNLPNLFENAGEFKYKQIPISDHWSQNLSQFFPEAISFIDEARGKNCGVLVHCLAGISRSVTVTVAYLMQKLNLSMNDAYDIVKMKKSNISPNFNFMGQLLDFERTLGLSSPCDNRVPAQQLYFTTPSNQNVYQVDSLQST
# Sequence of Alpha-2C adrenergic receptor (Homo sapiens) (P18825 whole entry, looked up): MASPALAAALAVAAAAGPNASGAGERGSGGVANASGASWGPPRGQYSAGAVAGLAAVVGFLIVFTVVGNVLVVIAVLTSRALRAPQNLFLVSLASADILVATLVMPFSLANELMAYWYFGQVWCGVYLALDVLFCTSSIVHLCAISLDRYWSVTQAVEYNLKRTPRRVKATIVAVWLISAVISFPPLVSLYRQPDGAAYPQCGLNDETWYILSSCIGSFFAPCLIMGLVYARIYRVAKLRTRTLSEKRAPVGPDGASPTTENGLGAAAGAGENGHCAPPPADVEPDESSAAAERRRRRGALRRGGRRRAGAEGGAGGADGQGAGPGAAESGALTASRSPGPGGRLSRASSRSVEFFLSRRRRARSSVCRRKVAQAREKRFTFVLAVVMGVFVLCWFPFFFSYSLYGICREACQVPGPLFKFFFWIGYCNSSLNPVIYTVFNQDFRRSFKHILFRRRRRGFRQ
SMILES,cell count [1],inhibition [1],inhibition [2],nuclei count [2] [%],"z-score [3, 10]","z-score [3, 11]","z-score [3, 12]",inhibition [4],fluorescence slope [5],NADPH fluorescence slope [6],slope [7],outcome [8],inhibition [9]
O=C(O)C1CSC(CCc2ccccc2)N1 (stereo not given),633,-7.7% (inactive),-34.8% (inactive),140,-0.486,0.112,1.29,7.83% (inactive),-0.459 (inactive),-0.000276 (inactive),0.00538 (inactive),inactive,8.25% (inactive)
c1ccc(OCc2nn3c(-c4ccco4)nnc3s2)cc1,654,3.2% (inactive),-139% (inactive),156,2.72,-1.05,-0.302,11.9% (inactive),-0.417 (inactive),-0.000108 (inactive),0.00597 (inactive),inactive,7.84% (inactive)
CCOC(=O)N1CC=C2C(C#N)=C(N)C(C#N)(C#N)[C@H](c3cccs3)[C@H]2C1,664,-14.7% (inactive),44.9% (inactive),144,0.0987,-0.332,-1.22,11% (inactive),-0.367 (inactive),-2e-05 (inactive),0.00502 (inactive),inactive,26.4% (inactive)
COCCOC(=O)c1c(C)nc(SCC(=O)Nc2ccc(C)cc2)c(C#N)c1-c1ccco1,403,0.9% (inactive),-123% (inactive),124,1.33,0.851,-1.03,-2.59% (inactive),-0.446 (inactive),-8.7e-05 (inactive),0.00716 (inactive),inactive,7.49% (inactive)
COc1ccc(C2=Nn3c(nnc3-c3ccccn3)SC2)cc1,635,-4.7% (inactive),-43.3% (inactive),169,0.562,0.488,-0.686,-4.27% (inactive),-0.427 (inactive),-0.00018 (inactive),0.0069 (inactive),inactive,2.53% (inactive)
Cn1ncc(N=Cc2ccccc2)c1C(N)=O,599,2.9% (inactive),-32.8% (inactive),138,-2.18,0.507,1.65,18.6% (inactive),-0.54 (inactive),-8.2e-05 (inactive),0.00589 (inactive),inactive,-3.53% (inactive)
COc1ccc(Nc2cc(C)nc3ccccc23)cc1,467,-5.2% (inactive),36% (inactive),118,0.29,0.934,-1.53,4.72% (inactive),-0.429 (inactive),-2.1e-05 (inactive),0.00465 (inactive),inactive,17.6% (inactive)
CCCCOc1nc2ccccc2nc1C(C#N)C(=O)NC1CCCCC1 (stereo not given),320,-10.2% (inactive),-124% (inactive),151,-1.21,0.194,1.47,-15.8% (inactive),-0.41 (inactive),-0.00013 (inactive),0.00654 (inactive),inactive,1.58% (inactive)
COc1cc(-c2nn3c(-c4ccco4)nnc3s2)cc(OC)c1OC,483,-2.2% (inactive),-67.5% (inactive),99.3,-0.638,-0.467,0.841,-2.47% (inactive),-0.471 (inactive),3.2e-05 (inactive),0.0061 (inactive),inactive,4.86% (inactive)
COc1ccc(C2=Nn3c(nnc3-c3cccnc3)SC2)cc1OC,614,-5.8% (inactive),-109% (inactive),152,-0.53,0.48,0.0126,-7.86% (inactive),-0.398 (inactive),-0.000172 (inactive),0.00709 (inactive),inactive,2.3% (inactive)
Cc1ccc(OCC(=O)NCC(=O)n2nc(C)cc2C)cc1,580,-8% (inactive),13.1% (inactive),170,-0.967,-0.193,1.92,-7.01% (inactive),-0.382 (inactive),-2.8e-05 (inactive),0.00489 (inactive),inactive,-1.21% (inactive)
CN1C(=O)C2(N=c3ccccc3=N2)c2ccccc21,527,-4.5% (inactive),-152% (inactive),209,-0.677,0.303,0.421,7.73% (inactive),-0.482 (inactive),-4.4e-05 (inactive),0.00491 (inactive),inactive,9.55% (inactive)
CCOC(=O)c1ccc(NC(=O)Cn2nnc3ccccc32)cc1,333,-8.2% (inactive),-17.3% (inactive),84.8,0.667,0.595,-0.72,7.48% (inactive),-0.538 (inactive),-0.000163 (inactive),0.0051 (inactive),inactive,37.7% (inactive)
CCOc1ccc(Br)cc1CC(=O)O,280,-20.4% (inactive),-108% (inactive),90.5,-0.00622,-0.788,-0.945,14% (inactive),-0.486 (inactive),-0.000116 (inactive),0.00651 (inactive),inactive,-8.79% (inactive)
c1cncc(Oc2cccc(Oc3cccnc3)c2)c1,388,-2.6% (inactive),-116% (inactive),133,-0.336,0.96,-0.973,-2.07% (inactive),-0.426 (inactive),-1.4e-05 (inactive),0.00527 (inactive),inactive,-16% (inactive)
COc1cccc(-c2nn3c(-c4ccccn4)nnc3s2)c1,630,-8% (inactive),-117% (inactive),150,0.488,-0.624,-0.933,15.5% (inactive),-0.454 (inactive),-0.000157 (inactive),0.00706 (inactive),inactive,65.3% (active)
N#CC12CCCCC1CC1CCCCC1(C#N)N2Cc1cccnc1 (stereo not given),364,-10.3% (inactive),3.8% (inactive),97.2,1.59,-0.921,-1.61,17% (inactive),-0.557 (inactive),-6.5e-05 (inactive),0.00335 (inactive),inactive,44.6% (inactive)
N#CC1=C(N)NC(SCc2ccc(Cl)cc2)=C(C#N)C12CCCCC2,630,-23% (inactive),44.1% (inactive),180,0.0253,-0.669,0.519,1.04% (inactive),-0.409 (inactive),-5.9e-05 (inactive),0.00372 (inactive),inactive,18.9% (inactive)
CCCC(=O)Nc1sc2c(c1C#N)CCCC2,385,7.8% (inactive),-83.9% (inactive),110,-0.165,0.756,-2.32,3.56% (inactive),-0.445 (inactive),-0.000372 (inactive),0.00647 (inactive),inactive,-10.7% (inactive)
CCOC(=O)COc1ccc(Oc2nc(C)cc(OC)n2)nn1,443,-4.6% (inactive),-136% (inactive),152,0.693,-0.0792,0.257,0.671% (inactive),-0.417 (inactive),-8.4e-05 (inactive),0.00639 (inactive),inactive,9.9% (inactive)
